{"source": "ChEMBL document CHEMBL3853347", "about": "“PUMA-dependent apoptosis in NSCLC cancer cells by a dimeric β-carboline” (Bioorg Med Chem Lett, 2016)", "key": {"[1]": {"test": "Cytotoxicity against human NCI-H2009 cells assessed as decrease in cell viability after 48 hrs by Alamar blue assay", "format": "functional, cell-based", "details": "NCI-H2009, 48 h"}, "NCI-H1299 [2]": {"tested_on": "NCI-H1299", "test": "Induction of apoptosis in human NCI-H1299 cells assessed as apoptotic cells at 15 uM after 48 hrs by annexin V-phycoerythrin/7-AAD staining based flow cytometry (reference value: 4%)", "format": "functional"}, "NCI-H1299 [3]": {"tested_on": "NCI-H1299", "test": "Induction of autophagy in human NCI-H1299 cells transfected with GFP-LC3 assessed as increase in LC3-2 level at 20 uM after 24 hr by DAPI staining based immunofluorescence assay", "format": "functional, cell-based", "outline": "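H1299 cells transiently transfected with GFP-LC3, then treated 24 hrs with compound (3–20 μM) or DMSO. GFP-LC3 puncta were imaged by confocal microscopy and counted per cell; n=30 cells, s.d.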"}, "[4]": {"test": "Drug localization in lysosomes of human NCI-H1299 cells at 20 uM after 1 hr by mitotracker green FM/lysotracker red DND-99 staining based confocal microscopy", "format": "ADME, cell-based, Lysosome", "details": "nci-h1299, 1 h", "outline": "(§1)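 Live H1299 cells exposed to compound for 1 hr, then co-stained with MitoTracker Green FM (mitochondria) and LysoTracker Red DND-99 (lysosomes). Localization was read by live confocal microscopy using the β-carboline's intrinsic fluorescence (Ex/Em 358/461 nm), compared against the organelle stains.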"}, "[5]": {"test": "Cytotoxicity against human NCI-H441 cells assessed as decrease in cell viability after 48 hrs by Alamar blue assay", "format": "functional, cell-based", "details": "NCI-H441, 48 h"}, "[6]": {"test": "Cytotoxicity against human NCI-H1299 cells assessed as decrease in cell viability after 48 hrs by Alamar blue assay", "format": "functional, cell-based", "details": "NCI-H1299, 48 h"}, "[7]": {"test": "Cytotoxicity against human NCI-H1993 cells assessed as decrease in cell viability after 48 hrs by Alamar blue assay", "format": "functional, cell-based", "details": "NCI-H1993, 48 h"}, "[8]": {"test": "Cytotoxicity against human A549 cells assessed as decrease in cell viability after 48 hrs by Alamar blue assay", "format": "functional, cell-based", "details": "A549, 48 h"}, "[9]": {"test": "Cytotoxicity against human NCI-H1373 cells assessed as decrease in cell viability after 48 hrs by Alamar blue assay", "format": "functional, cell-based", "details": "NCI-H1373, 48 h"}, "[10]": {"test": "Cytotoxicity against human IMR90 cells assessed as decrease in cell viability after 48 hrs by Alamar blue assay", "format": "toxicity, cell-based, IMR-90"}, "NCI-H1299 [11]": {"tested_on": "NCI-H1299", "test": "Induction of apoptosis in human NCI-H1299 cells assessed as increase in cleaved PARP level at 3 to 10 uM after 24 hrs by Western blot analysis", "format": "functional, cell-based", "outline": "(§2)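 H1299 cells treated 24 hrs with compound (3, 5, 10 or 20 μM) or DMSO. Lysates were probed by western blot for apoptotic markers: cleaved caspase 3, cleaved lamin A and cleaved PARP.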"}, "NCI-H1299 [12]": {"tested_on": "NCI-H1299", "test": "Induction of autophagy in human NCI-H1299 cells assessed as increase in p62/SQSTM1 level at 3 to 10 uM after 24 hr by Western blot analysis", "format": "functional, cell-based", "outline": "(§3)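 H1299 cells incubated 24 hrs with compound (3, 5, 10 or 20 μM) or DMSO. LC3 (LC3II band) and p62/SQSTM1 were detected by western blot.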"}, "NCI-H1299 [13]": {"tested_on": "NCI-H1299", "test": "Induction of apoptosis in human NCI-H1299 cells assessed as apoptotic cells at 3 uM after 48 hrs by annexin V-phycoerythrin/7-AAD staining based flow cytometry (reference value: 4%)", "format": "functional"}, "NCI-H1299 [14]": {"tested_on": "NCI-H1299", "test": "Induction of autophagy in human NCI-H1299 cells assessed as increase in LC3-2 level after 24 hr by Western blot analysis", "format": "functional, cell-based", "outline": "as §3"}, "NCI-H1299 [15]": {"tested_on": "NCI-H1299", "test": "Induction of apoptosis in human NCI-H1299 cells assessed as increase in cleaved caspase 3 level after 24 hrs by immunofluorescence based confocal microscopy", "format": "functional, cell-based", "outline": "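H1299 cells treated 24 hrs with compound (5 or 20 μM) or DMSO, then immunostained for active caspase 3 and imaged by confocal microscopy. Apoptotic fraction was calculated as cells expressing active caspase over total cells; n=3, s.d.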"}, "NCI-H1299 [16]": {"tested_on": "NCI-H1299", "test": "Induction of apoptosis in human NCI-H1299 cells assessed as increase in cleaved lamin A level at 3 to 10 uM after 24 hrs by Western blot analysis", "format": "functional, cell-based", "outline": "as §2"}, "[17]": {"test": "Drug localization in lysosomes of human NCI-H1299 cells at 10 uM after 1 hr by mitotracker green FM/lysotracker red DND-99 staining based confocal microscopy", "format": "ADME, cell-based, Lysosome", "details": "nci-h1299, 1 h", "outline": "as §1"}, "[18]": {"test": "Upregulation of PUMA expression in human NCI-H1299 cells assessed as after 24 hrs by Western blot analysis", "format": "functional, cell-based", "outline": "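PUMA protein measured by western blot in H1299 cells after 24 hrs with compound (3, 5, 10 or 20 μM) or DMSO.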"}, "NCI-H1299 [19]": {"tested_on": "NCI-H1299", "test": "Induction of apoptosis in human NCI-H1299 cells assessed as increase in cleaved caspase 3 level after 24 hrs by Western blot analysis", "format": "functional, cell-based", "outline": "as §2"}, "NCI-H1299 [20]": {"tested_on": "NCI-H1299", "test": "Induction of autophagy in human NCI-H1299 cells transfected with GFP-LC3 assessed as increase in LC3-2 level at 3 to 10 uM after 24 hr by DAPI staining based immunofluorescence assay", "format": "functional, cell-based"}}, "note": "Active and inactive are the calls of the source. The calls are words filed in the database; no cut-off is given here."}
{"smiles": "CN(CCN)CCNCc1nccc2c1[nH]c1ccccc12", "values": [{"measurement": "IC50", "setting": "[1]", "value": 8900, "unit": "nM"}, {"measurement": "Activity", "setting": "NCI-H1299 [2]", "value": 11, "unit": "%"}, {"measurement": "Activity", "setting": "NCI-H1299 [3]", "value": "Active"}, {"measurement": "Drug uptake", "setting": "[4]", "value": "Active"}, {"measurement": "IC50", "setting": "[5]", "value": 4300, "unit": "nM"}, {"measurement": "IC50", "setting": "[6]", "value": 15100, "unit": "nM"}, {"measurement": "IC50", "setting": "[7]", "value": 9.3, "unit": "µM"}, {"measurement": "IC50", "setting": "[8]", "value": 20500, "unit": "nM"}, {"measurement": "IC50", "setting": "[9]", "value": 13.2, "unit": "µM"}, {"measurement": "IC50 at 48 h", "setting": "[10]", "value": 12.9, "unit": "µM"}]}
{"smiles": "CN(CCNCc1nccc2c1[nH]c1ccccc12)CCNCc1nccc2c1[nH]c1ccccc12", "values": [{"measurement": "IC50", "setting": "[1]", "value": 1400, "unit": "nM"}, {"measurement": "Activity", "setting": "NCI-H1299 [11]", "value": "Active"}, {"measurement": "Activity", "setting": "NCI-H1299 [12]", "value": "Active"}, {"measurement": "Activity", "setting": "NCI-H1299 [13]", "value": 97, "unit": "%"}, {"measurement": "Activity", "setting": "NCI-H1299 [14]", "value": "Dose-dependent effect"}, {"measurement": "Activity", "setting": "NCI-H1299 [15]", "value": "Dose-dependent effect"}, {"measurement": "Activity", "setting": "NCI-H1299 [16]", "value": "Active"}, {"measurement": "IC50", "setting": "[5]", "value": 700, "unit": "nM"}, {"measurement": "IC50", "setting": "[6]", "value": 1600, "unit": "nM"}, {"measurement": "IC50", "setting": "[7]", "value": 1.2, "unit": "µM"}, {"measurement": "IC50", "setting": "[8]", "value": 2900, "unit": "nM"}, {"measurement": "IC50", "setting": "[9]", "value": 3.3, "unit": "µM"}, {"measurement": "IC50 at 48 h", "setting": "[10]", "value": 5.6, "unit": "µM"}, {"measurement": "Drug uptake", "setting": "[17]", "value": "Active"}, {"measurement": "Activity", "setting": "[18]", "value": "Dose-dependent effect"}, {"measurement": "Activity", "setting": "NCI-H1299 [19]", "value": "Dose-dependent effect"}, {"measurement": "Activity", "setting": "NCI-H1299 [20]", "value": "Active"}]}
{"smiles": "O[C@]12C=C(c3nccc4c3[nH]c3ccccc34)[C@@H]3CCN(CCCC/C=C\\CC1)C[C@@]31C[C@@H]3/C=C\\CCCCN3[C@H]12", "note": "[MANZAMINE A]", "values": [{"measurement": "IC50", "setting": "[1]", "value": 1600, "unit": "nM"}, {"measurement": "IC50", "setting": "[5]", "value": 1100, "unit": "nM"}, {"measurement": "IC50", "setting": "[6]", "value": 1500, "unit": "nM"}, {"measurement": "IC50", "setting": "[7]", "value": 3.9, "unit": "µM"}, {"measurement": "IC50", "setting": "[8]", "value": 2300, "unit": "nM"}, {"measurement": "IC50", "setting": "[9]", "value": 2.1, "unit": "µM"}, {"measurement": "IC50 at 48 h", "setting": "[10]", "value": 6.8, "unit": "µM"}, {"measurement": "Activity", "setting": "NCI-H1299 [20]", "value": "Active"}]}
